High-throughput results (PubChem BioAssay)
FXN GAA850 act: frataxin GAA850 promoter activation. HEK293 lucGAA850 FXN promoter luciferase reporter, 24 h; percent of 10 µM SAHA response. activation, % at 6 µM. 0.56% of 360,000 active. AID 540364;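 active = activation above the average of all compounds screened plus 3 SD, cutoff fixed separately per campaign, cut at about 7.5% in these data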
procasp7 counter: counter-screen for procaspase-3 activators: activators of human procaspase-7; recombinant procaspase-7, Ac-DEVD-pNA absorbance 405 nm; D23A/D198A/D206A triple mutant, cannot self-cleave; scale: DMSO 0, 5 µM enzyme 100; activation, % at 8.5 µM; 0.093% of 330,000 active; AID 463210;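 active = percent activation above the screen-wide mean plus 3 SD, cut at about 25% in these data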
Target sequence (P55210 whole entry D23A/D198A/D206A): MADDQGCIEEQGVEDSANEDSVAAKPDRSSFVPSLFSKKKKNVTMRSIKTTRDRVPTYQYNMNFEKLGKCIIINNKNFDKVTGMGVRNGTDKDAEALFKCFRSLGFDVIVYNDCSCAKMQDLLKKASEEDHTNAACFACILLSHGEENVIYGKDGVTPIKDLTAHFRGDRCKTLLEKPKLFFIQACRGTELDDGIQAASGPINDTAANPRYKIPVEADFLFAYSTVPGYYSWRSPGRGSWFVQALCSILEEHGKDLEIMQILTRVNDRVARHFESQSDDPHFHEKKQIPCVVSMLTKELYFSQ
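Replicates: singlicate. Assay system: Procaspase-7 triple mutant (PC-7 D3A). Signal: 405 nm absorbance of p-nitroaniline. Times: 1 h preincubation, 2 h reaction. Buffer or medium: Zinc-free HEPES pH 7.4 with 300 mM NaCl, 0.01% Triton X-100. Also added: DEVD-pNA substrate. Benchmarks: DMSO wells as 0%, DMSO with 5 µM added PC-7 as 100%.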
procasp3 activ: activates human procaspase-3 | activation, % at 8.5 µM | 0.11% of 330,000 active | AID 463141 | recombinant procaspase-3 D3A, Ac-DEVD-pNA absorbance 405 nm | P42574;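 active = activation above the mean of all tested compounds plus 3 SD, cut at about 21% in these data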
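Evaluation: percent activation relative to control range; Material: Procaspase-3 D3A mutant, all three cleavage aspartates alanine; Compound: single dose, 8.5 µM nominal compound, 0.8% DMSO; Replication: one well per compound; Signal: absorbance at 405 nm, 0 and 120 min; Schedule: 1 h preincubation plus 2 h reaction at 25 °C.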
A number is an active result; i = inactive; nt = no result shown. Only some compounds are listed: those with a hit (about 0.7% of all), similar ones and a draw of the others.

SMILES	FXN GAA850 act	procasp7 counter	procasp3 activ
O=C(C#Cc1ccccc1)c1ccccc1	9.3	nt	nt
Brc1ccc(/C=N/Nc2ccc3ccccc3n2)cc1	7.8	i	i
CCOc1ccc(-c2csc(NC(=O)CSC3=NC(=O)CN3C(C)=O)n2)c2ccccc12	i	i	i
CCCn1c(SC(C)C(=O)N2CCOCC2)nc2ccc(Br)cc2c1=O (stereo unspecified)	i	i	i
Cc1cc(NC(=O)NN2CCOCC2)nn1-c1c(Cl)cccc1Cl	i	i	i
CCN(CC)c1ccc(/C=C2\SC(=O)N(C(C)C)C2=O)o1	14	i	i
CCOC(=O)CSc1nc2ccccc2c(=O)[nH]1	i	i	i
Oc1ccc(/C=N/Nc2ncnc3nc[nH]c23)cc1	i	i	i
CCOCCn1c(=NC(=O)CSCC(=O)N2CCOCC2)sc2cc(OC)ccc21	i	i	i
O=C(O)c1ccc(N=Nc2c(O)[nH]c3cc(Cl)ccc23)cc1	9.8	i	i
O=C(CN1CCN(Cc2ccccc2Cl)C1=O)NCc1cccnc1	i	i	i
O=C(CCC(=O)c1ccc(F)cc1)NCC1(N2CCCCC2)CCCCC1	i	i	i
CNC[C@H](O)c1ccc(O)c(O)c1	i	i	i
COc1ccc(-c2cc(C(=O)OCC(=O)NC3CC3)c3ccccc3n2)cc1	i	26	44
O=C(NCc1ccccc1)C(c1ccc(F)cc1)N(C(=O)c1csnn1)c1ccccc1 (stereo unspecified)	i	i	i
CC1CCN(C(=O)C2Cc3ccccc3CN2S(=O)(=O)c2ccc(F)cc2)CC1 (stereo unspecified)	11	i	i
O=C(C#Cc1ccccc1)c1ccc([N+](=O)[O-])cc1	13	nt	nt
O=C(NCc1cccc(C(F)(F)F)c1)c1cc(Cl)cc(Cl)c1	i	36	i
O=C(N/N=C/c1ccc(O)cc1O)c1ccc(NC(=O)C2CCCCC2)cc1	i	i	48
CN(C)c1ccc(C(=S)N2CCCC2)cc1Br	i	i	i
O=C(Nc1ccon1)c1cc2c(s1)CCCC2	i	i	i
CCCN1C(=O)/C(=C/c2cc(C)n(C)c2C)SC1=Nc1ccc(OCC)cc1	i	i	i
CCN1C(=O)[C@H]2[C@@H](c3ccc(C)cc3)N3C(=O)N(c4cccc(Br)c4)C(=O)[C@@]3(Cc3ccccc3)[C@H]2C1=O	i	i	i
CCOC(=O)c1cccc(NC(=O)C2CCCN(c3nnc(N4CCCC4=O)s3)C2)c1 (stereo unspecified)	i	i	i
CC(=O)Nc1ccc(S(=O)(=O)Nc2nnc(Cc3ccc(Cl)cc3)s2)cc1	i	i	i
SMILES	FXN GAA850 act	procasp7 counter	procasp3 activ
Cc1cc(=O)oc2cc(NC(=O)CN3C(=O)NC(C)(c4ccccc4)C3=O)ccc12 (stereo unspecified)	i	i	i
COC(=O)c1sc(Nc2ccccc2)nc1C	9.9	i	i
CCN=C1S/C(=C\c2ccc(-c3cccc(C(=O)O)c3)o2)C(=O)N1CC	8.4	i	i
O=C(Cc1cccs1)N/N=C\c1ccc([N+](=O)[O-])s1	i	i	i
O=C(NNC1CC(=O)N(c2ccc(Br)cc2)C1=O)c1cccnc1 (stereo unspecified)	i	i	i
O=C(Nc1ccc(S(=O)(=O)Nc2ncccn2)cc1)c1ccc(Cl)c([N+](=O)[O-])c1	i	nt	nt
COc1cccc(N2CC(C(=O)Nc3nnc(SCCN4CCOCC4)s3)CC2=O)c1 (stereo unspecified)	i	i	i
C[C@H](CO)N1C[C@H](C)[C@H](CN(C)C(=O)c2cc(-c3ccccc3)on2)OCc2cnnn2CCCC1=O	i	nt	nt
CCCc1cc(=O)n2nc(N3CCC(C(=O)N4CCN(c5ccc(OC)cc5)CC4)CC3)sc2n1	i	i	i
CCCCC[C@H](O)/C=C/C1C(=O)C=C[C@H]1C/C=C\CCCC(=O)OC (stereo partly specified)	8.2	nt	nt
Cc1ccc(CNC(=O)/C(C#N)=C\c2ccc(N(C)C)cc2)cc1	nt	i	22
CCOC(=O)C1=C(C)NC(C)=C(C(=O)OCC)C1c1ccccc1/C=C/C(=O)OC(C)(C)C	nt	30	i
COCCn1c(SC(C)C(=O)NCC2CCCO2)nc2sc3c(c2c1=O)CCC3 (stereo unspecified)	i	i	i
Cc1cccc(N2C(=O)N3[C@H](c4ccc(Cl)cc4)[C@@H]4C(=O)N(C5CCCCC5)C(=O)[C@@H]4[C@]3(Cc3ccc(Cl)cc3)C2=O)c1	10	i	i
CC(OC(=O)Cc1c[nH]c2ccccc12)C(=O)Nc1ccccc1[N+](=O)[O-] (stereo unspecified)	i	i	i
COCCNc1nnc(SC(C)C(=O)Nc2c(C)n(C)n(-c3ccccc3)c2=O)s1 (stereo unspecified)	i	i	i
COc1ccc(/C=C/C(=O)OCCNC(=O)c2ccncc2)cc1OC	i	i	i
Cc1ccccc1OCCCCn1cnc2ccccc21	i	i	i
